Compounds with a hit are over-represented: about 0.77% of the library has one in this group of screens.
mIAP block: mouse IAP inhibition. purified mouse IAP, CDP-Star luminescence, 30 min. inhibition, % at 10 µM. 0.2% of 330,000 active. AID 2806;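 active means inhibition of at least 40% at 10 µM in the primary screen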;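 further: plate controls were DMSO with enzyme for no effect and no enzyme wells for full effect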
hIAP inh: human IAP inhibition. P09923. purified IAP, CDP-Star luminescence, 30 min. inhibition, % at 10 µM. 0.12% of 330,000 active. AID 2544;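 active means inhibition reaching a set limit with compound at 10 µM in the primary screen, cut at about 35% in these data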;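 further: plate controls were DMSO wells with enzyme for no effect and no-enzyme buffer wells for full effect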
Target sequence (P09923 whole entry, looked up): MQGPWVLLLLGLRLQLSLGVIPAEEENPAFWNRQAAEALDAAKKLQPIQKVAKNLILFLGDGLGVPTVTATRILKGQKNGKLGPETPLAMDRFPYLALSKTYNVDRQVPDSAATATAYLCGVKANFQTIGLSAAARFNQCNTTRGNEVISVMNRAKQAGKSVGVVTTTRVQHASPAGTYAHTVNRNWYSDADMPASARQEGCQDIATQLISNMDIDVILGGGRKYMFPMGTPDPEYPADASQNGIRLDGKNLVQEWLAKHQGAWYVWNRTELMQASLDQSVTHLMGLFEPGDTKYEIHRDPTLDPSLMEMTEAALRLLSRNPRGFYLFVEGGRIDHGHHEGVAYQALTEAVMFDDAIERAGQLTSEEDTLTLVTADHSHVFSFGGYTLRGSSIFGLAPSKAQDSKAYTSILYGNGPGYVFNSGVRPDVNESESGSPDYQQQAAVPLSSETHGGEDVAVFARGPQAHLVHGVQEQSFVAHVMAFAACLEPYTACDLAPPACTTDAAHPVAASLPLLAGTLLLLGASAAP
hIAP act: human IAP activation; 0.16% of 330,000 active; P09923; purified human IAP, CDP-Star luminescence, 30 min; hits give high values; 1 = vehicle-only enzyme, 0 = enzyme-free background; activation factor at 10 µM;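 active means activation factor of the enzyme at least 2-fold when tested at 20 µM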
bIAP inh: intestinal alkaline phosphatase (bovine) inhibition | purified bovine IAP, CDP-star luminescence, 30 min | inhibition, % at 20 µM | 190,000 tested, under 10 active;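 active means over 50% inhibition of intestinal alkaline phosphatase at 20 µM in the single-dose screen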
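Assay system – bovine IAP enzyme · Quantity – bovine IAP at 1/65,000,000 final dilution · Detection – CDP-star luminescence signal · Times – 30 min reaction at room temperature · Also added – CDP-star substrate at 30 µM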
mIAP activ: increases mouse intestinal alkaline phosphatase activity | muIAP, CDP-Star luminescence, 30 min; hits give high values; 1 = vehicle-only enzyme signal, 0 = enzyme-free wells | activation factor at 10 µM | 0.24% of 330,000 active | AID 2805;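 active means activation factor of at least 2 at 20 µM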
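also added = chemiluminescent substrate CDP-Star | test system = mouse IAP enzyme | signal = chemiluminescence readout | compound = DMSO-dissolved test compounds | incubation = 30 min at room temperature | benchmarks = DMSO wells, no-enzyme wells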
bIAP act: intestinal alkaline phosphatase (bovine) activation | 0.17% of 200,000 active | activation factor at 20 µM | purified bovine IAP, CDP-star luminescence, 30 min; hits give high values; fold of DMSO-control signal, blank-subtracted;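 active means activation factor of 2 or more at 20 µM, a signal rise over negative controls twice the positive control's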
hIAP act conf: human IAP activation confirmation; shares compounds with hIAP act; purified IAP, CDP-Star luminescence, 30 min; hits give low values; activation (%Activity, negative = activation), % at 8.3 µM; 10% of 880 active; AID 434926;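 active means at least twofold enzyme activation in any of six single-dose repeats, which the averaged readout prints as negative percent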
An asterisk follows results filed as active; i = inactive; · = not tested or not shown.

SMILES | mIAP block | hIAP inh | hIAP act | bIAP inh | mIAP activ | bIAP act | others
Cc1nc(Nc2nc3c(c(=O)[nH]2)CCC3)nc2ccccc12 | 12 | -177 | 2.8* | · | 0.88 | · | hIAP act conf=-78*
COC(=O)/C=C1/C(=O)N/C(=N\c2nc(C)cc(C)n2)N1c1ccc(OC)cc1 | 6 | 16 | 0.84 | 2 | 0.94 | 1
Cc1cc(C(=O)NNC(=O)CCCCC(=O)NNC(=O)c2cc(C)[nH]n2)n[nH]1 | 27 | -254 | 3.5* | 20 | 0.73 | 0.8 | hIAP act conf=-79
Cc1ccc(NS(=O)(=O)c2ccc(-c3cnc(C4CC4)o3)cc2)cc1 | 1 | 37* | 0.63 | · | 0.99 | · | hIAP act conf=-5
Cn1c(O)c(C2=c3ccccc3=NC2=O)[nH]c1=S | 22 | -10 | 1.1 | 3 | 0.78 | 1
Cc1ccccc1NC(=O)NCC1CCN(c2ccc(S(=O)(=O)N3CCOCC3)cc2)CC1 | -50 | -9 | 1.1 | · | 1.5 | ·
CS(=O)c1ccccc1COC(=O)Nc1cccc(Cl)c1 (stereo unspecified) | -16 | 20 | 0.81 | -3 | 1.2 | 1
CCOC(=O)C1CCN(C(=O)CCC(=O)NNc2nc3ccccc3c3nc(C)nn23)CC1 | 19 | -175 | 2.7* | · | 0.81 | · | hIAP act conf=-3
COC(=O)CCC(=O)Nc1ccc2oc3c(c2c1)CCCC3 | 11 | 42* | 0.58 | · | 0.89 | · | hIAP act conf=-39
CC1=C/C(=C\C=C(C#N)C#N)N(C)c2ccccc21 | 24 | 36* | 0.64 | · | 0.76 | · | hIAP act conf=4
CCOC(=O)C1CCCN(S(=O)(=O)CCNC(=O)c2cccc(OC)c2)C1 (stereo unspecified) | 1 | 4 | 0.96 | · | 0.99 | ·
Cn1cnnc1SCC(=O)N1CCN(C(=O)c2ccco2)CC1 | -3 | 9 | 0.91 | 20 | 1 | 0.8
O=C(Nc1ccccc1)c1ccc(S(=O)(=O)Nc2cccc(O)c2)cc1 | 1 | 40* | 0.6 | · | 0.99 | · | hIAP act conf=-44
O=C(CC1CCCC1)Nc1cc(C(F)(F)F)ccc1-n1cncn1 | -4 | -6 | 1.1 | · | 1 | ·
Cc1occc1C(=O)Nc1cccc(Cl)c1Cl | -7 | 8 | 0.92 | · | 1.1 | ·
Nc1oc2ccccc2c(=O)c1C=O | 11 | 73* | 0.27 | 7 | 0.89 | 0.9 | hIAP act conf=15
CCCOc1ccc(C(F)(F)F)cc1NC(=O)C1CC(=O)N(Cc2ccco2)C1 (stereo unspecified) | 0 | 6 | 0.94 | · | 1 | ·
Cc1cccc(CC(Cc2nc3ccccc3[nH]2)c2nc3ccccc3[nH]2)c1 (stereo unspecified) | -41 | -140 | 2.4* | -332 | 1.4 | 4.3* | hIAP act conf=30
CCCCCCc1nc(C(N)=O)c2[nH]c(=O)n(-c3ccc(OCC)cc3)c2n1 | -3 | -131 | 2.3* | · | 1 | · | hIAP act conf=2
CC1(C)Oc2ccc3ccc(=O)oc3c2/C(=C/Nc2ccccc2)C1=O | 41* | 4 | 0.96 | 16 | 0.59 | 0.8
CC(C)C(OC(=O)C1=Cc2ccccc2OC1)C(=O)NC1CCCC1 (stereo unspecified) | -6 | 12 | 0.88 | 8 | 1.1 | 0.9
Cc1cccc(NC(=O)c2cc(-c3cc(Cl)ccc3O)n[nH]2)c1 | -18 | -103 | 2* | · | 1.2 | · | hIAP act conf=-4
CCOc1cccc(/C=N/NC(=O)c2cc(C3CC3)[nH]n2)c1O | 9 | -147 | 2.5* | · | 0.91 | · | hIAP act conf=-12
O=C(Nc1ccc(NC(=O)c2ccc(Cl)c(S(=O)(=O)N3CCOCC3)c2)cc1)c1ccccc1 | -6 | -15 | 1.2 | · | 1.1 | ·
CC(=O)c1cccc(NC(=O)NC2CCCCCCC2)c1 | -18 | -23 | 1.2 | · | 1.2 | ·
SMILES | mIAP block | hIAP inh | hIAP act | bIAP inh | mIAP activ | bIAP act | others
O=C(NCc1ccco1)c1ccccc1Br | -8 | -2 | 1 | 5 | 1.1 | 1
C[C@H](CO)N1C[C@H](C)[C@@H](CN(C)C(=O)NC2CCCCC2)Oc2ccc(NC(=O)NC3CCCCC3)cc2C1=O | -93 | 4 | 0.96 | · | 1.9 | ·
COc1ccc(C=C2C(=O)c3ccccc3C2=O)cc1O | 23 | 45* | 0.55 | · | 0.77 | 0.3 | hIAP act conf=56
c1ccc(Cn2nnnc2CN2CCN(Cc3ccc4c(c3)OCO4)CC2)cc1 | -2 | -2 | 1 | 2 | 1 | 1
O=S(=O)(c1ccccc1)N1CCCC1c1cccs1 (stereo unspecified) | 5 | 53* | 0.47 | · | 0.95 | · | hIAP act conf=-172*
O=C(NC1CCCCCC1)c1ccc(-n2cnnc2)cc1 | -2 | 35* | 0.65 | · | 1 | · | hIAP act conf=-59*
C[C@H](CO)N1C[C@H](C)[C@@H](CN(C)S(C)(=O)=O)Oc2ccc(NS(=O)(=O)c3cn(C)cn3)cc2C1=O | 4 | -27 | 1.3 | · | 0.96 | ·
Cc1ccc2nc(CCCc3nc4ccc(C)cc4[nH]3)[nH]c2c1 | -24 | -171 | 2.7* | · | 1.2 | · | hIAP act conf=-60
Cc1nc(S/C(=C/c2ccc(-c3ccc(Cl)cc3)o2)C(=O)O)n[nH]1 | 8 | -120 | 2.2* | 13 | 0.92 | 0.9 | hIAP act conf=-89*
CN(C)S(=O)(=O)c1cccc(NC(=S)NNC(=O)c2cc3ccccc3cc2O)c1 | 10 | -165 | 2.6* | · | 0.9 | · | hIAP act conf=72
Cc1cc(C)c(O)c(-c2cc(C(=O)NCCc3ccc(S(N)(=O)=O)cc3)[nH]n2)c1 | 25 | -72 | 1.7 | · | 0.75 | ·
CC(=O)NNC(=S)NC(=O)C(c1ccccc1)c1ccccc1 | 3 | 1 | 0.99 | -172 | 0.97 | 2.7*
C=CCn1c(CNS(=O)(=O)c2ccc(Cl)cc2)n[nH]c1=S | 16 | 42* | 0.58 | · | 0.83 | · | hIAP act conf=-26
CCOC(=O)c1sc(NC(=O)/C=C/c2ccccc2)nc1C | 11 | -120 | 2.2* | -44 | 0.89 | 1.4 | hIAP act conf=1
NC(=S)N/N=C/c1cccc(O)c1O | -2 | -115 | 2.2* | -28 | 1 | 1.3 | hIAP act conf=5
COC(=O)N/N=C(C)\C=C\c1ccco1 | 1 | -7 | 1.1 | i | 0.99 | 6.4*
CCOc1cc(/C=N/NC(=O)C(=O)N/N=C/c2ccc(O)c(OCC)c2)ccc1O | 18 | 38* | 0.62 | · | 0.82 | · | hIAP act conf=-48*
O=C(NN1C(=O)/C(=C/c2ccc(O)cc2)SC1=S)c1cccc(O)c1 | 23 | 37* | 0.63 | · | 0.77 | · | hIAP act conf=-5
O=C(N/N=C/c1cccc([N+](=O)[O-])c1)c1nc2ccccc2c(=O)[nH]1 | 26 | -140 | 2.4* | · | 0.74 | · | hIAP act conf=33
COc1ccc(N=Cc2sc3ccccc3c2Cl)cc1 | 1 | 38* | 0.62 | 4 | 0.99 | 1 | hIAP act conf=-34
Cn1c(-c2ccc3c(c2)OCO3)cnc1NCc1ccc(Cl)cc1 | 9 | 7 | 0.93 | i | 0.91 | 6.4*
COc1ccccc1C(=O)NCC(=O)N1CCN(c2ncccn2)CC1 | -6 | 12 | 0.89 | · | 1.1 | ·
O=C(CCNS(=O)(=O)c1ccccc1C(F)(F)F)NNC(=O)c1csc(N2CCOCC2)n1 | 21 | -107 | 2.1* | · | 0.79 | · | hIAP act conf=0
CN(Cc1cnn(C)c1)C(=O)C1CCC(=O)N(Cc2cccc(F)c2)C1 (stereo unspecified) | 1 | 45* | 0.55 | · | 0.99 | · | hIAP act conf=-58

Compound activity deposited in PubChem by Sanford-Burnham Center for Chemical Genomics.
